Screening data as filed in PubChem.
Shown are actives, neighbours in structure and some others; about 2.3% of the full set was active somewhere.
PAFAH1B2 inh: inhibitors of human PAFAH1B2; P68402; recombinant PAFAH1B2, FP-rhodamine activity probe, fluorescence polarization; inhibition, % at 3.39 µM; 1.2% of 340,000 active; AID 492953;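 active = inhibition above the mean of all tested compounds plus 3 SD, cut at about 24% in these data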;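 also: 0% = enzyme with DMSO and 100% = wells lacking PAFAH1B2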
PAFAH2 FP inh: PAFAH2 (human) inhibition. Q99487. 0.99% of 340,000 active. inhibition, % at 3.39 µM. recombinant PAFAH2, FP-rhodamine activity probe, fluorescence polarization. AID 492956;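 active = inhibition above the mean over all tested compounds plus 3 SD, cut at about 30% in these data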;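 also: inhibitors block probe labeling of enzyme so polarization drops; 0% = enzyme with DMSO and 100% = wells lacking PAFAH2 protein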
TDP2 inh: blocks human TDP2 phosphodiesterase activity | O95551 | recombinant TDP2, T5PNP hydrolysis, p-nitrophenol absorbance 415 nm | inhibition, % at 12.8 µM | 0.34% of 370,000 active | AID 720702;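 active = inhibition above the mean of all tested compounds plus 3 SD, set per campaign, cut at about 25% in these data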;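 also: 0% = DMSO with enzyme and 100% = buffer with substrate but no TDP2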
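Assay system: Recombinant human TDP2 | Quantity: 120 nM TDP2 per well | Incubation: 2 h at 37 °C | Signal: Epi absorbance | Evaluation: Percent inhibition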
PAFAH1B3 FP inh: inhibitors of human PAFAH1B3. Q15102. recombinant PAFAH1B3, FP-rhodamine probe, fluorescence polarization. inhibition, % at 3.39 µM. 0.28% of 340,000 active;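 active = inhibition above the screen-wide average of all tested compounds plus 3 SD, cut at about 25% in these data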;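 also: 0% = enzyme with DMSO only and 100% = wells lacking PAFAH1B3 protein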
Apaf-1 inh: human Apaf-1 inhibition; O14727; reconstituted apoptosome caspase-3 activity, DEVD-Rh110 fluorescence; inhibition, % at 20 µM; 0.71% of 330,000 active; active = inhibition of at least 40% at 20 µM;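 also: plate controls were DMSO wells for no effect and DEVD-CHO caspase inhibitor wells for full effect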
Target sequence (O14727 whole entry, looked up): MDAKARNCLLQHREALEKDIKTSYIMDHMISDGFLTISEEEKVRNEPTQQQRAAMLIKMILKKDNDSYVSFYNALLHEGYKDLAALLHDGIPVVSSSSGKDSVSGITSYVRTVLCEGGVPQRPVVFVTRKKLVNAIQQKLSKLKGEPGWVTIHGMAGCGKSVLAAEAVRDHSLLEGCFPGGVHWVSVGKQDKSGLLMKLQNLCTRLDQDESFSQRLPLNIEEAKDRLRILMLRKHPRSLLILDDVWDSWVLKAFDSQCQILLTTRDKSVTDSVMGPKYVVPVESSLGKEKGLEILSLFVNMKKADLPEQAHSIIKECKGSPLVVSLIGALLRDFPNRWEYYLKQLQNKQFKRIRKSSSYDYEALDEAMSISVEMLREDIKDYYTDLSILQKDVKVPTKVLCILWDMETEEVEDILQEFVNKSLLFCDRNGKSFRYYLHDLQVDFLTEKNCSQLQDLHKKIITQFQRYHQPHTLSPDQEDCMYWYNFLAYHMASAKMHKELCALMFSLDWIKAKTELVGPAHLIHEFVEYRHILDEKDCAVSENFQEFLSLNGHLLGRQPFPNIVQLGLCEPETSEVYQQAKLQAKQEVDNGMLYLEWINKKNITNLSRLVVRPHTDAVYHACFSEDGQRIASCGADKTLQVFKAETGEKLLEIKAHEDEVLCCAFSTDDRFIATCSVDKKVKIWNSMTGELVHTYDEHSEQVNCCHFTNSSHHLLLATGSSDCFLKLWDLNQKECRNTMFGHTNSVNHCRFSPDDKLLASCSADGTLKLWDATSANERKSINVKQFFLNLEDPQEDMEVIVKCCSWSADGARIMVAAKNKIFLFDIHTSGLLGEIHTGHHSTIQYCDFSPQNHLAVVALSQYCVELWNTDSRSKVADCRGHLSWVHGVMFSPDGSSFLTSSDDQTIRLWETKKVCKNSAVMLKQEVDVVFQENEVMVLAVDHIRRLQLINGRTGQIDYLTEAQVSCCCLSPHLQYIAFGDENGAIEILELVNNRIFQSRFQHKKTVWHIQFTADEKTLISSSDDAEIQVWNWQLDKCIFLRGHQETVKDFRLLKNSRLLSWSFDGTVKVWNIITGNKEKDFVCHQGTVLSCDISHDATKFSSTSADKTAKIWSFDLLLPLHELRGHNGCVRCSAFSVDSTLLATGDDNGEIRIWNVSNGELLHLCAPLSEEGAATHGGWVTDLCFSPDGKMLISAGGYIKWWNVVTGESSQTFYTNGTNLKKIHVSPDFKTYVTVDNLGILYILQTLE
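Material: reconstituted apoptosome with Apaf-1, cytochrome c, caspase-9, procaspase-3, dATP; medium: pH 7.5 Hepes buffer with CHAPS, BSA, DTT; also added: cytochrome c and DEVD-Rh110 substrate; timing: 30 min plus 50 min, RT; signal: Rh110 fluorescence intensity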
PAFAH2 confirm: confirmation of human PAFAH2 inhibitors | shares compounds with PAFAH2 FP inh | recombinant PAFAH2, FP-rhodamine activity probe, fluorescence polarization | inhibition, % at 3.39 µM | 65% of 2,300 active | AID 493030;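 active = mean inhibition over three repeats above a set limit taken from the earlier primary screen, cut at about 30% in these data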;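 also: inhibitor blocks binding of rhodamine activity probe so polarization falls; 0% = enzyme with DMSO and 100% = wells lacking PAFAH2 protein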
* = called active by the depositor.

Results for N#Cc1c(-c2ccccc2)nc(SCC(=O)Nc2ccccc2)[nH]c1=O ?
PAFAH1B2 inh: 7.1; PAFAH2 FP inh: -2.0; TDP2 inh: -3.7; PAFAH1B3 FP inh: 13.5

What do the screens show for `CC(C)NC(=O)N[C@H]1C[C@@H]2O[C@@H](CO)CC[C@@H]2O[C@@H]1CCc1ccc(-c2ccccc2F)cc1`?
TDP2 inh: 9.7

How did Cc1ccc(C)c(S(=O)(=O)N2CCCC2CNC(=O)C(=O)NCc2ccccc2)c1 (stereo unspecified) do in these assays?
PAFAH1B2 inh: 11.8; PAFAH2 FP inh: 2.3; TDP2 inh: 9.1; PAFAH1B3 FP inh: -1.7; Apaf-1 inh: 11.5

What do the screens show for `CCOc1ncccc1C(=O)OCC(=O)Nc1cc(S(=O)(=O)N(CC)CC)ccc1C`?
PAFAH1B2 inh: -1.2; PAFAH2 FP inh: 64.9*; TDP2 inh: -0.7; PAFAH1B3 FP inh: 4.4; Apaf-1 inh: 1.3; PAFAH2 confirm: 49.4*

What do the screens show for `CCC(=O)Nc1ccc(C(=O)OCC(=O)c2cccs2)cc1`?
PAFAH1B2 inh: 1.0; PAFAH2 FP inh: 33.8*; TDP2 inh: 15.8; PAFAH1B3 FP inh: 0.1; Apaf-1 inh: -2.5; PAFAH2 confirm: 32.1*

What do the screens show for `CC(C)C[C@H]1COc2cccc(F)c2S(=O)(=O)N1C`?
TDP2 inh: 0.1

How did O=C(O)c1ccc(CNC(=O)c2ccccc2NC(=O)c2cccc([N+](=O)[O-])c2)cc1 do in these assays?
PAFAH1B2 inh: -0.2; PAFAH2 FP inh: -6.1; TDP2 inh: -2.2; PAFAH1B3 FP inh: 1.6; Apaf-1 inh: -0.2

What do the screens show for `CN1/C(=C\C(=O)COC(=O)c2ccco2)C(C)(C)c2ccccc21`?
PAFAH1B2 inh: 7.8; PAFAH2 FP inh: 33.3*; TDP2 inh: -6.0; PAFAH1B3 FP inh: 6.9; Apaf-1 inh: 4.9; PAFAH2 confirm: 36.9*

What do the screens show for `CC(CCc1ccccc1)NC(=O)COC(=O)c1cccs1` (stereo unspecified)?
PAFAH1B2 inh: 5.2; PAFAH2 FP inh: 60.4*; TDP2 inh: -12.0; PAFAH1B3 FP inh: 3.3; Apaf-1 inh: -10.1; PAFAH2 confirm: 44.1*

How did CCc1ccc(NC(=O)COC(=O)CCc2nc3cc(S(=O)(=O)N(CC)CC)ccc3n2C)cc1 do in these assays?
PAFAH1B2 inh: 5.6; PAFAH2 FP inh: 62.6*; TDP2 inh: -1.6; PAFAH1B3 FP inh: 6.9; Apaf-1 inh: 25.4; PAFAH2 confirm: 74.7*

What do the screens show for `CC1CCC(NC(=O)COC(=O)c2ccco2)CC1` (stereo unspecified)?
PAFAH1B2 inh: 5.6; PAFAH2 FP inh: 66.9*; TDP2 inh: 0.5; PAFAH1B3 FP inh: -0.2; Apaf-1 inh: 8.9; PAFAH2 confirm: 64.8*

How did Cc1ccc(O)c(NC(=O)Cc2ccc3ccccc3c2)c1 do in these assays?
PAFAH1B2 inh: 0.7; PAFAH2 FP inh: 74.2*; TDP2 inh: 0.7; PAFAH1B3 FP inh: 6.7; Apaf-1 inh: 15.1; PAFAH2 confirm: 67.6*

How did C#CCOCCOCCOCCNc1nc(N2CCN(C(=O)[C@H](Cc3cc4ccccc4[nH]3)n3cc(C(N)CC(C)C)nn3)CC2)nc(N2CCN(C(=O)[C@H](CCC(=O)O)n3cc(C(N)[C@H](C)CC)nn3)CC2)n1 (stereo partly specified) do in these assays?
PAFAH1B2 inh: 4.2; PAFAH2 FP inh: 1.3; PAFAH1B3 FP inh: 4.8; Apaf-1 inh: 0.7

Results for COc1cc(/C=C2\C(=O)ON=C2c2ccccc2)cc(Cl)c1O ?
PAFAH1B2 inh: 0.3; PAFAH2 FP inh: 32.9*; TDP2 inh: -0.8; PAFAH1B3 FP inh: -8.3; Apaf-1 inh: -1.7; PAFAH2 confirm: 46.9*

How did Nc1ccc(C(=O)OCC(=O)N2CCc3ccccc3C2)cc1[N+](=O)[O-] do in these assays?
PAFAH1B2 inh: 3.7; PAFAH2 FP inh: 50.9*; TDP2 inh: 10.5; PAFAH1B3 FP inh: 0.9; Apaf-1 inh: -3.0; PAFAH2 confirm: 45.7*

Results for COC(=O)[C@H](CC(C)C)N(CCc1cn(Cc2ccc(C)cc2)nn1)S(=O)(=O)c1ccc(F)cc1Br ?
TDP2 inh: -1.0

What do the screens show for `Cc1csc(N/N=C/c2ccc([N+](=O)[O-])cc2)n1`?
PAFAH1B2 inh: 3.3; PAFAH2 FP inh: 3.5; TDP2 inh: -5.0; PAFAH1B3 FP inh: 8.3; Apaf-1 inh: 0.7

What do the screens show for `CCN(CC)S(=O)(=O)c1ccc2c(c1)nc(CCC(=O)OCC(=O)N1CCc3ccccc31)n2C`?
PAFAH1B2 inh: 5.2; PAFAH2 FP inh: 70.7*; TDP2 inh: 6.6; PAFAH1B3 FP inh: 7.2; Apaf-1 inh: 8.0; PAFAH2 confirm: 81.6*

Results for COc1ccc(-c2[nH][nH]c(=O)c2NC(=O)c2ccccn2)cc1 ?
TDP2 inh: 8.2

What do the screens show for `Nc1[nH]n2c(=O)cc(-c3ccccc3)nc2c1N=Nc1ccccc1`?
PAFAH1B2 inh: 13.8; PAFAH2 FP inh: 31.5*; TDP2 inh: -8.0; PAFAH1B3 FP inh: 9.0; Apaf-1 inh: 34.1; PAFAH2 confirm: 26.6

What do the screens show for `C#CCNC(=O)C[C@H]1C[C@@]2(C(=O)OC)C(=C[C@H](C(C)C)O[C@@H]2C2CC2)N(Cc2ccc(Cl)cc2Cl)C1=O`?
TDP2 inh: -4.9

How did C[C@H]1C(=O)N2[C@@H](C[C@]3(c4c[nH]c5ccccc45)c4ccccc4N(S(=O)(=O)c4ccccc4)[C@H]23)C(=O)N1C do in these assays?
TDP2 inh: 3.6

How did CCOC(=O)CNC(=O)C12CC3CC(C1)CC(c1ccc(C)cc1)(C3)C2 do in these assays?
PAFAH1B2 inh: 3.9; PAFAH2 FP inh: -3.8; TDP2 inh: 7.5; PAFAH1B3 FP inh: 3.2; Apaf-1 inh: 8.9

Results for O=C(NC(=S)Nc1ccc(N2CCOCC2)cc1)c1ccco1 ?
PAFAH1B2 inh: 1.3; PAFAH2 FP inh: -4.3; TDP2 inh: 6.6; PAFAH1B3 FP inh: 3.4; Apaf-1 inh: -2.8

Results for Cc1ccccc1NC(=O)COC(=O)c1cccc(S(=O)(=O)N2CCCCC2)c1 ?
PAFAH1B2 inh: 2.0; PAFAH2 FP inh: 45.4*; TDP2 inh: -11.9; PAFAH1B3 FP inh: 7.6; Apaf-1 inh: -4.8; PAFAH2 confirm: 28.2

What do the screens show for `O=c1c2ccccc2n(Cc2ccccc2)n1[C@@H](Cc1ccccc1)Cn1cc(C2CCCC2)nn1`?
TDP2 inh: 0.9

Results for Cc1ccc(NC(=O)COC(=O)C2C3CC4OC(=O)C2C4C3)cc1 (stereo unspecified) ?
PAFAH1B2 inh: 2.1; PAFAH2 FP inh: 55.2*; TDP2 inh: 3.9; PAFAH1B3 FP inh: 3.5; Apaf-1 inh: 4.4; PAFAH2 confirm: 55.0*

What do the screens show for `CC(CCc1ccccc1)NCc1cccc2ccccc12` (stereo unspecified)?
PAFAH1B2 inh: -0.4; PAFAH2 FP inh: -0.1; TDP2 inh: 4.8; PAFAH1B3 FP inh: 8.5; Apaf-1 inh: 0.5

Results for COCC(=O)Nc1ccccc1C#N ?
PAFAH1B2 inh: -1.2; PAFAH2 FP inh: -6.5; TDP2 inh: -16.2; PAFAH1B3 FP inh: -1.2; Apaf-1 inh: -4.4

What do the screens show for `O=C1CCC[C@H]2C[C@H](NCc3cccc(F)c3)CC[C@]23CCCN13`?
TDP2 inh: -3.0
